ChEMBL document CHEMBL4118245, “Stereoselective synthesis of new rac-quercitols containing hydroxymethyl groups as glucosidase inhibitors” (Bioorg Med Chem Lett, 2018)

Assays:
Saccharomyces cerevisiae [1] = test: Inhibition of Saccharomyces cerevisiae alpha-glucosidase at 10 uM using 4-nitrophenyl D-glucopyranoside as substrate after 3 mins by UV/Vis spectrophotometric method relative to control
Procedure, shortened: (§1)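 Compounds were tested at 10, 20, 25, 45, 80, 120 and 180 µM, with percent enzyme inhibition reported at each level. Acarbose served as the positive control. The study ran four experiments per compound, each in triplicate, and reports mean ± S.D. IC50 is the concentration giving 50% inhibition of enzyme activity under the assay conditions, taken from this concentration series.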

Saccharomyces cerevisiae [2] = test: Inhibition of Saccharomyces cerevisiae alpha-glucosidase at 20 uM using 4-nitrophenyl D-glucopyranoside as substrate after 3 mins by UV/Vis spectrophotometric method relative to control; procedure, shortened: as §1
Saccharomyces cerevisiae [3] = test: Inhibition of Saccharomyces cerevisiae alpha-glucosidase at 25 uM using 4-nitrophenyl D-glucopyranoside as substrate after 3 mins by UV/Vis spectrophotometric method relative to control; procedure, shortened: as §1
Saccharomyces cerevisiae [4] = test: Inhibition of Saccharomyces cerevisiae alpha-glucosidase at 45 uM using 4-nitrophenyl D-glucopyranoside as substrate after 3 mins by UV/Vis spectrophotometric method relative to control; procedure, shortened: as §1
Saccharomyces cerevisiae [5] = test: Inhibition of Saccharomyces cerevisiae alpha-glucosidase at 80 uM using 4-nitrophenyl D-glucopyranoside as substrate after 3 mins by UV/Vis spectrophotometric method relative to control; procedure, shortened: as §1
Saccharomyces cerevisiae [6] = test: Inhibition of Saccharomyces cerevisiae alpha-glucosidase at 120 uM using 4-nitrophenyl D-glucopyranoside as substrate after 3 mins by UV/Vis spectrophotometric method relative to control; procedure, shortened: as §1
Saccharomyces cerevisiae [7] = test: Inhibition of Saccharomyces cerevisiae alpha-glucosidase at 180 uM using 4-nitrophenyl D-glucopyranoside as substrate after 3 mins by UV/Vis spectrophotometric method relative to control; procedure, shortened: as §1
[8] = Inhibition of Saccharomyces cerevisiae alpha-glucosidase using 4-nitrophenyl D-glucopyranoside as substrate after 3 mins by UV/Vis spectrophotometric method; procedure, shortened: as §1
Prunus dulcis [9] = test: Inhibition of almond beta-glucosidase at 10 uM using p-nitrophenyl D-glucopyranoside as substrate after 3 mins by UV/Vis spectrophotometric method relative to control; procedure, shortened: as §1
Prunus dulcis [10] = test: Inhibition of almond beta-glucosidase at 20 uM using p-nitrophenyl D-glucopyranoside as substrate after 3 mins by UV/Vis spectrophotometric method relative to control; procedure, shortened: as §1
Prunus dulcis [11] = test: Inhibition of almond beta-glucosidase at 25 uM using p-nitrophenyl D-glucopyranoside as substrate after 3 mins by UV/Vis spectrophotometric method relative to control; procedure, shortened: as §1
Prunus dulcis [12] = test: Inhibition of almond beta-glucosidase at 45 uM using p-nitrophenyl D-glucopyranoside as substrate after 3 mins by UV/Vis spectrophotometric method relative to control; procedure, shortened: as §1
Prunus dulcis [13] = test: Inhibition of almond beta-glucosidase at 80 uM using p-nitrophenyl D-glucopyranoside as substrate after 3 mins by UV/Vis spectrophotometric method relative to control; procedure, shortened: as §1
Prunus dulcis [14] = test: Inhibition of almond beta-glucosidase at 120 uM using p-nitrophenyl D-glucopyranoside as substrate after 3 mins by UV/Vis spectrophotometric method relative to control; procedure, shortened: as §1
Prunus dulcis [15] = test: Inhibition of almond beta-glucosidase at 180 uM using p-nitrophenyl D-glucopyranoside as substrate after 3 mins by UV/Vis spectrophotometric method relative to control; procedure, shortened: as §1
[16] = Inhibition of almond beta-glucosidase using p-nitrophenyl D-glucopyranoside as substrate after 3 mins by UV/Vis spectrophotometric method; design: species or system Prunus dulcis; procedure, shortened: as §1

SMILES | inhibition (Saccharomyces cerevisiae [1]) | inhibition (Saccharomyces cerevisiae [2]) | inhibition (Saccharomyces cerevisiae [3]) | inhibition (Saccharomyces cerevisiae [4]) | inhibition (Saccharomyces cerevisiae [5]) | inhibition (Saccharomyces cerevisiae [6]) | inhibition (Saccharomyces cerevisiae [7]) | IC50 [8] | inhibition (Prunus dulcis [9]) | inhibition (Prunus dulcis [10]) | inhibition (Prunus dulcis [11]) | inhibition (Prunus dulcis [12]) | inhibition (Prunus dulcis [13]) | inhibition (Prunus dulcis [14]) | inhibition (Prunus dulcis [15]) | IC50 [16]
C[C@H]1O[C@H](O[C@H]2[C@H](O)[C@@H](O)[C@@H](O[C@H]3[C@H](O)[C@@H](O)C(O)O[C@@H]3CO)O[C@@H]2CO)[C@H](O)[C@@H](O)[C@@H]1N[C@H]1C=C(CO)[C@@H](O)[C@H](O)[C@H]1O (some centres undefined) [ACARBOSE] | 22% | 30% | 33% | 46% | 60% | 63% | 74% | 52.5 µM | 17% | 25% | 29% | 39% | 52% | 60% | 66% | 57.8 µM
OC[C@H]1C[C@H](O)[C@H](O)[C@H](O)[C@H]1CO | 2% | 6% | 14% | 19% | 20% | 22% | 25% |  | 18% | 20.4% | 29% | 34.3% | 37.5% | 42.7% | 51.8% | 198 µM
OC[C@H]1C[C@H](O)[C@@H](O)[C@@H](O)[C@H]1CO | 10% | 13% | 19% | 21% | 31% | 40% | 42% |  | 2.2% | 4.98% | 12.7% | 13.7% | 19.1% | 20.2% | 30.8% | 
OC[C@H]1C[C@@H](O)[C@H](O)[C@H](O)[C@H]1CO | 15.8% | 18.8% | 19.4% | 19.9% | 21.4% | 37.6% | 42.2% |  | 3.4% | 27.8% | 28.4% | 30.4% | 31.8% | 32.1% | 33.3% | 
